The text below walks through data of ChEMBL document CHEMBL1148965, “Cytotoxic and other metabolites of Aspergillus inhabiting the rhizosphere of Sonoran desert plants” (J Nat Prod, 2004).

Activity calls are given as the source filed them. The rule behind the calls is not given here.

Data set [1] has as its system NCI-H460. Put plainly: Cytotoxicity against human NCI-H460 cells by MTT assay. The data set is classed as functional, cell-based. The method in brief:
(§1)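 Cells were exposed to DMSO-dissolved samples for 72 h in RPMI-1640 with 10% fetal bovine serum. Viability was read by tetrazolium (MTT) colorimetry. IC50 was taken as the concentration giving 50% inhibition of cell proliferation/survival. WI-38 are normal human primary fibroblasts.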
(Tetrazolium dyes change colour on reduction, which living cells bring about.)

Data set [2] has as its system SF-268. The experiment in a line: Cytotoxicity against human SF268 cells by MTT assay. The data set is classed as functional, cell-based. The method in brief:
as §1

Data set [3] has as its system MCF7. Put plainly: Cytotoxicity against human MCF7 cells by MTT assay. The data set is classed as functional, cell-based. The gist of the method:
as §1

In data set [4] the test system is MIA PaCa-2. The experiment in a line: Cytotoxicity against human MIAPaCa2 cells by MTT assay. The data set is classed as functional, cell-based. The method in brief:
as §1

A short description of data set [5]: Cytotoxicity against human WI38 cells by MTT assay. The note with it: WI-38. The data set is classed as cell-based. The method in brief: as §1
In data set [6] the test system is SF-268. The experiment in a line: Cytotoxicity against human SF268 cells at 10 ug/mL by MTT assay. The data set is classed as functional, cell-based.
The subject of data set [7] is NCI-H460. The experiment in a line: Cytotoxicity against human NCI-H460 cells at 10 ug/mL by MTT assay. The data set is classed as functional, cell-based.
For data set [8], the system named is MCF7. The experiment in a line: Cytotoxicity against human MCF7 cells at 10 ug/mL by MTT assay. The data set is classed as functional, cell-based.
Data set [9] can be described thus: Cytotoxicity against human WI38 cells at 10 ug/mL by MTT assay. The note with it: wi-38. The data set is classed as cell-based.
Data set [10] deals with MIA PaCa-2. The experiment in a line: Cytotoxicity against human MIAPaCa2 cells at 10 ug/mL by MTT assay. The data set is classed as functional, cell-based.

One may read the IC50 as the concentration needed to halve the response being measured. A higher IC50 goes with lower potency. As for `C=CC(C)(C)c1[nH]c2ccccc2c1C1=C(O)C(=O)C(c2c[nH]c3ccccc23)=C(CC=C(C)C)C1=O` [TERREQUINONE A], the IC50 came to 5.6 µM in data set [1], 13.9 µM in [2], 6.8 µM in data set [3] and 5.4 µM in data set [4].

With `C[C@H]1CCC/C=C/C(=O)c2c(O)cc(O)cc2CC(=O)O1` [DEHYDROCURVULARIN], the IC50 in data set [1] turned out to be 1.1 µM; in data set [5] it was 3.6 µM; in data set [2], 2.5 µM; in data set [3] it was 1.3 µM; in data set [4], 1.9 µM.

As for `COC1=CC(=O)C[C@](C)(O)[C@H]1O` (relative stereo), the outcome in data set [6], in data set [7], in [8] and in data set [10] was inactive. Besides, the Activity result in data set [9] is reported as “Non-toxic”.

In the case of `C[C@H]1CCCC(O)CC(=O)c2c(O)cc(O)cc2CC(=O)O1` (stereo not given in full), the IC50 in [1] amounted to 2.1 µM; in data set [5], 11.6 µM; in data set [2], 4.1 µM; in data set [3], 2 µM; in [4], 3.3 µM.

Regarding `CC/C=C/C=C/[C@]1(C)OC(CC(C)O)=CC1=O` (stereo not given in full) [TERREFURANONE], the outcome in [6], in data set [7], in data set [8] and in data set [10] was inactive. The Activity entry in data set [9] is “Non-toxic”.

Regarding `C=C(C)C1(O)OC(=O)C=C1OC` (stereo not given) [PENICILLIC ACID], the IC50 in data set [1] is 5.8 µM; in data set [5] it was 57.5 µM; in data set [2], 20 µM; in data set [3] it was 12.8 µM; in [4], 8 µM.

As for `COCC(C)C1(O)OC(=O)C=C1OC` (stereo not given), the result in [6], in [7], in [8] and in data set [10] was inactive. For the same molecule, the Activity result in data set [9] was “Non-toxic”.

For `C=CC(C)(C)[C@]12CC3C(=O)Nc4ccccc4C(=O)N3[C@H]1N(C(C)=O)c1ccccc12` (stereo not given in full), the result in data set [6], in data set [7], in [8] and in data set [10] was inactive. Besides, the Activity result in data set [9] is “Non-toxic”.

Turning to `C/C=C/C1=CC(=O)[C@](C)(/C=C/C=C/CC)O1`, the IC50 in data set [1] worked out at 5.5 µM; in data set [2] it was 6.8 µM; in [3], 11.7 µM; in data set [4], 6.3 µM.

As for `COc1cccc2c1C(=O)c1c(O)c3c(c(O)c1C2=O)C[C@@](O)(C(=O)CO)C[C@@H]3O[C@H]1C[C@H](N)[C@H](O)[C@H](C)O1` [DOXORUBICIN], the figures for the IC50 in [1] and in data set [5] were 0.01 µM and 0.3 µM, respectively.

In the case of `COC1CCC[C@H](C)OC(=O)Cc2cc(O)cc(O)c2C(=O)C1` (stereo not given in full), the IC50 is 0.9 µM in data set [1]; 1.7 µM in data set [5]; 0.9 µM in data set [2]; 0.6 µM in data set [3]; 1.2 µM in [4].

On to `COC1=CC(=O)OC1(O)C(C)C` (stereo not given), for which the result in data set [6], in data set [7], in [8] and in data set [10] was inactive. In addition, the Activity entry in data set [9] was “Non-toxic”.
